Test results as given in ChEMBL document CHEMBL4028805, “Phenylthiazole Antibacterial Agents Targeting Cell Wall Synthesis Exhibit Potent Activity in Vitro and in Vivo against Vancomycin-Resistant Enterococci” (J Med Chem, 2017).
Active and inactive are the calls of the source. The rule behind the calls is not given here.

Assays:
[1] = Induction of proton motive force collapse in Escherichia coli inverted membrane vesicle in presence of ATP-driven PMF generation system by ACMA-based fluorescence assay; type: functional, cell membranes
In short: (§1)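 E. coli inverted membrane vesicles (0.1 mg/mL membrane protein) with 2 μM ACMA and 0.5 mM ATP or succinate, in 10 mM HEPES-KOH, 5 mM MgSO4, 100 mM KCl, pH 7.5. Proton gradient followed by ACMA fluorescence (ex 410/em 480 nm). EC50 taken from dose-response curves. CCCP used as reference uncoupler.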

[2] = Induction of proton motive force collapse in Escherichia coli inverted membrane vesicle in presence of succinate/O2-driven PMF generation system by ACMA-based fluorescence assay; type: functional, cell membranes; in short: as §1
Escherichia coli [3] = experiment: Antibacterial activity against tolC deficient Escherichia coli assessed as formation of misshapen cells at 125 ug/ml after 30 mins in presence of sucrose by FM4-64/DAPI/SYTOX Green staining-based deconvolution microscopic analysis; type: functional
Escherichia coli [4] = experiment: Antibacterial activity against tolC deficient Escherichia coli assessed as formation of spheroplasts at 125 ug/ml after 30 mins in presence of sucrose by FM4-64/DAPI/SYTOX Green staining-based deconvolution microscopic analysis; type: functional
Escherichia coli [5] = experiment: Antibacterial activity against tolC deficient Escherichia coli assessed as cell lysis at 125 ug/ml after 2 hrs in presence of sucrose by FM4-64/DAPI/SYTOX Green staining-based deconvolution microscopic analysis; type: functional
Bacillus subtilis = experiment: Antibacterial activity against Bacillus subtilis assessed as cell shape defects at 1 times MIC after 2 hrs in presence of methylsulfonyl methane by phase contrast microscopic analysis; type: functional
In short: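 B. subtilis grown in LB at 37 °C to OD600 ~0.2 and treated, with or without MSM for osmotic stabilization, for 30 min or 2 h. Stained with FM 4-64 (1 μg/mL), DAPI (1 μg/mL) and SYTOX Green (1 μg/mL) to score permeability. Examined by deconvolution and phase-contrast microscopy.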

Q: With `N#CC(C#N)=NNc1cccc(Cl)c1` [CARBONYL CYANIDE M-CHLOROPHENYLHYDRAZONE] as the compound, how does the EC50 [1] read?
A: The EC50 was 400 nM.

Q: What about the EC50 [2] of the same compound?
A: The EC50 was 200 nM.

Q: Which Activity (Escherichia coli [3]) does the source give for `N[C@@H]1CONC1=O` here?
A: Its Activity is “Active”.

Q: What about the Activity (Escherichia coli [4]) of the same compound?
A: Its Activity is “Active”.

Q: And the Activity (Escherichia coli [5])?
A: Its Activity is “Active”.

Q: What about the Activity (Bacillus subtilis) of the same compound?
A: Its Activity is “Active”.
